Assays:
HDAC3 [1] = target: T1, HDAC3 (Homo sapiens, UniProt O15379); type: cell-based; conditions: MDA-MB-231 cells, inhibitor 2–12 hours; for photomate labeling (engagement) of HDAC3 after inhibitor treatment: then photomate 10 µM
Procedure, shortened: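 MDA-MB-231 cells were grown 2 days in complete medium, then treated with inhibitor. They were then either lysed directly for Western blot or photolabeled: 10 µM probe for 40 min at 37 °C, ± SAHA 200 µM competitor, then 366 nm irradiation at 4 °C. Lysate (35.2 µg) was clicked to an 800 nm IRDye azide and separated on gel. HDAC3 was co-stained by antibody and imaged at 700/800 nm.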
Target sequence in this assay (O15379 whole entry): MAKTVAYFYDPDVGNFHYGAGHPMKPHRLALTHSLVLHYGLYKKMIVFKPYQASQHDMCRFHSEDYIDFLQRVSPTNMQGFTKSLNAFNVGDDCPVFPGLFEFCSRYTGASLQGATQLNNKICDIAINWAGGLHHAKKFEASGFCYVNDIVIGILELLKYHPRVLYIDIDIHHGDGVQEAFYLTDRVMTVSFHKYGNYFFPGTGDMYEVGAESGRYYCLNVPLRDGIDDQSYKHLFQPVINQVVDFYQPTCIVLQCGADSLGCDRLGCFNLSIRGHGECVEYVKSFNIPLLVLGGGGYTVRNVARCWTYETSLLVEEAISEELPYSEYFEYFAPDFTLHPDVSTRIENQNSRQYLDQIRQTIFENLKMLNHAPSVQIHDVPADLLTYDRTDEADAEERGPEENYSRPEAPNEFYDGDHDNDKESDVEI
Target sequence in this assay (Q9Y618 whole entry partner): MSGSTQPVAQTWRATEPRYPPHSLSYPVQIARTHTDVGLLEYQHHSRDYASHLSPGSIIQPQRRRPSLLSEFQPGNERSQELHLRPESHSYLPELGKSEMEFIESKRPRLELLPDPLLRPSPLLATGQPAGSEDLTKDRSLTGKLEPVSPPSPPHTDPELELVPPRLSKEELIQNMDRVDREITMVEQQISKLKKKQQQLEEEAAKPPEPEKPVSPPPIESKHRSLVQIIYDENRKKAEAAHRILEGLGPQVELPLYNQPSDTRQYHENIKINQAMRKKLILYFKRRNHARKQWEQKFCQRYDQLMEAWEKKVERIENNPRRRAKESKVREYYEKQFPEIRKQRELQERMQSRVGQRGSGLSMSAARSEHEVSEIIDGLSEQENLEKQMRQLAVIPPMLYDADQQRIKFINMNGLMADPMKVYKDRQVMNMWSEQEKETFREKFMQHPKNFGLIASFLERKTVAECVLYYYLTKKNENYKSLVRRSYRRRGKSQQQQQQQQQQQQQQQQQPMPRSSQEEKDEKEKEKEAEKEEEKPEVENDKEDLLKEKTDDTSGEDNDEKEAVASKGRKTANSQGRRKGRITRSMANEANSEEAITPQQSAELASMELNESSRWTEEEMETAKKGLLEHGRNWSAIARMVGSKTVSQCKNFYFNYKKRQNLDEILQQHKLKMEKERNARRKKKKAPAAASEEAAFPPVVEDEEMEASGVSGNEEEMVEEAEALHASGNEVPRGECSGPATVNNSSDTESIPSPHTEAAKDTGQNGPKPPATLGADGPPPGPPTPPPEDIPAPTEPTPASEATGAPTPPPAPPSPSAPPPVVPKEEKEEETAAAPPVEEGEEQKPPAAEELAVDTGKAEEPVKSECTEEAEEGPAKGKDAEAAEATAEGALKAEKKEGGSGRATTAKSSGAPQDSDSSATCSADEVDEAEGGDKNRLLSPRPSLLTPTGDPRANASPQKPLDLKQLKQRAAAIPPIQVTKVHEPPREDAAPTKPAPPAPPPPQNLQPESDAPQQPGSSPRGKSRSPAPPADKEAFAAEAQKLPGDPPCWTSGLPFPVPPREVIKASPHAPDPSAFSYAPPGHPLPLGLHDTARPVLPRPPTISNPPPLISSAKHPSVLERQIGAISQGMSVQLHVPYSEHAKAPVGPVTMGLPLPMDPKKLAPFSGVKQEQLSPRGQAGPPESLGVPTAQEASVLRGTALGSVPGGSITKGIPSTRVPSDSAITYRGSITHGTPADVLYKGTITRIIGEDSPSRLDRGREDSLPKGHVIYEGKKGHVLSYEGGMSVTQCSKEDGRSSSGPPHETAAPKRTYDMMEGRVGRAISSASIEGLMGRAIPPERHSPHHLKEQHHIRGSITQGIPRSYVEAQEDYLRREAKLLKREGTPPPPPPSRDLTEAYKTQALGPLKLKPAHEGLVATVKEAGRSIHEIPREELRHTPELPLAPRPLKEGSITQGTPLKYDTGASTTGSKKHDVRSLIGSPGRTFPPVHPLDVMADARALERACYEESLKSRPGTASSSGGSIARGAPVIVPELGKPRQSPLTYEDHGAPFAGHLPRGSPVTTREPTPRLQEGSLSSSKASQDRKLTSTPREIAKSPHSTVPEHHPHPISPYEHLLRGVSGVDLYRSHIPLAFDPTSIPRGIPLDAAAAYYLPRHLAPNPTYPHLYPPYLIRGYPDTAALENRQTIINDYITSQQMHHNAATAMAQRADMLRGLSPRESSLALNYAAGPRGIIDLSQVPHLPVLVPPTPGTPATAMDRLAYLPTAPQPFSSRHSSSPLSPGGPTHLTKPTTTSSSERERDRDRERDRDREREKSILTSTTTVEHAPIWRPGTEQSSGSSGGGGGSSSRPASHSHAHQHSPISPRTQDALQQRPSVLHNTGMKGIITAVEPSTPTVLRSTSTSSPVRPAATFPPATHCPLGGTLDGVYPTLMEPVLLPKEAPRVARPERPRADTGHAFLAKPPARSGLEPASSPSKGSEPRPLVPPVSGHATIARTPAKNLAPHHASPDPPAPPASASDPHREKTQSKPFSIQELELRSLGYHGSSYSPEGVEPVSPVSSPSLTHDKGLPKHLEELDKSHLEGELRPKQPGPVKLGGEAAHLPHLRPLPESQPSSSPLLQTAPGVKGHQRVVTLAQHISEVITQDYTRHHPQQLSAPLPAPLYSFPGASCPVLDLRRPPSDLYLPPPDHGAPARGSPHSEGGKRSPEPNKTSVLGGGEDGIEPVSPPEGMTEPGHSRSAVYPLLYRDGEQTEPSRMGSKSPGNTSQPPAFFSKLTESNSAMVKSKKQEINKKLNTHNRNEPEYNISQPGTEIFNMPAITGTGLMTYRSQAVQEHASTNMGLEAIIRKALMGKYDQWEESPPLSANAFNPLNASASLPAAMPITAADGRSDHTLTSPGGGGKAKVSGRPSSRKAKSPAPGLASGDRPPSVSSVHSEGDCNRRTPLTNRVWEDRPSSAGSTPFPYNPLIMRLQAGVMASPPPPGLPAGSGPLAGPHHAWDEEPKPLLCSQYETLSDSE
Target sequence in this assay (O60907 whole entry partner): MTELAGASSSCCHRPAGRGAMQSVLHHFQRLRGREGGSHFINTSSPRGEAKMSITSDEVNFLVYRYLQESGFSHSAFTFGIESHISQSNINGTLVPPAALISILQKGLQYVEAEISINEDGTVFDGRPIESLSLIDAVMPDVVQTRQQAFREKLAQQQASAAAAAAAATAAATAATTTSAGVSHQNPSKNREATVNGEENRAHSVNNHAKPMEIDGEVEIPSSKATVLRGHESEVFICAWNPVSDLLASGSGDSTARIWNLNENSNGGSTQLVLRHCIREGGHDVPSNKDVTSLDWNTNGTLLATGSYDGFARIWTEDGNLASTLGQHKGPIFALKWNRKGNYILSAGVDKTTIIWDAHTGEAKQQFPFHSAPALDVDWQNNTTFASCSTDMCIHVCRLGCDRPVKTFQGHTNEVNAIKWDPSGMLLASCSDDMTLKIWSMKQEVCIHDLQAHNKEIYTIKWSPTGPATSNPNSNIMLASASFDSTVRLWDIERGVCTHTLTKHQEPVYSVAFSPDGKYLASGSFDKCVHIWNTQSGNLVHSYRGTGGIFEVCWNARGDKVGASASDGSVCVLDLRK
Target sequence in this assay (Q13227 whole entry partner): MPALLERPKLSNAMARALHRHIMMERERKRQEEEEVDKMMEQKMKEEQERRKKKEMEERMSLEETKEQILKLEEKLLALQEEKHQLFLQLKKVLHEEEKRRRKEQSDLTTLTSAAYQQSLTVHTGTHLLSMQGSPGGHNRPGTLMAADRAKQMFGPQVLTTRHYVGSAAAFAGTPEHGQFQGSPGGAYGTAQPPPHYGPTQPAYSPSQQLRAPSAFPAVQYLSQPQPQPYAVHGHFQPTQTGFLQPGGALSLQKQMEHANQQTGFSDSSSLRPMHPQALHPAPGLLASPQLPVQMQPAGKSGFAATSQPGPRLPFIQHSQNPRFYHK

[2] = system: recombinant class I and II HDACs; assay: Photolabeling of recombinant proteins, gel based visualization; type: binding
HDAC3 [3] = target: T1, HDAC3; assay: Treatment followed by in situ photolabeling and Western blot, MCF-7 cells; type: cell-based
Procedure, shortened: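 MCF-7 cells received TNF-α or vehicle, then photomate 10 µM (± SAHA 200 µM) for 40 min at 37 °C. They were irradiated at 366 nm (35 J/cm2) at 4 °C. Lysate (35.2 µg) was clicked to azide 800CW IRDye (90 min rt), gel-separated and fluorescence-imaged. HDAC3 and phospho-HDAC3 were detected by Western blot with IRDye secondaries.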

recombinant HDAC4 = recombinant HDAC4 (Homo sapiens, UniProt P56524); assay: Fluorogenic enzymatic assay, recombinant HDAC4; type: biochemical
HDAC3 [4] = target: T1, HDAC3; assay: Fluorogenic enzymatic assay, recombinant HDAC3; type: biochemical
Procedure, shortened: (§1)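 Deacetylase activity of recombinant human class I HDAC isoforms was measured with a fluorogenic assay following previously published procedures. Inhibition is reported as log IC50, as the average ± s.e. of n=3.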
Target sequence in this assay (O15379 whole entry): as the sequence (O15379 whole entry) above
Target sequence in this assay (Q9Y618 395-489 partner limits assumed): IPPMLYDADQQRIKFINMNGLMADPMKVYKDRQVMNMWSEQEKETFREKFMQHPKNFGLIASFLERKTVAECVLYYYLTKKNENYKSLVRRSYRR

TNBC cells = assay: Efficacy in breast cancer cells; type: cell-based, Human; conditions: Figure S2B
recombinant HDAC8 = target: T2, recombinant HDAC8 (Homo sapiens, UniProt Q9BY41); assay: Fluorogenic enzymatic assay, recombinant HDAC8; type: biochemical
T2 sequence (Q9BY41 1-377): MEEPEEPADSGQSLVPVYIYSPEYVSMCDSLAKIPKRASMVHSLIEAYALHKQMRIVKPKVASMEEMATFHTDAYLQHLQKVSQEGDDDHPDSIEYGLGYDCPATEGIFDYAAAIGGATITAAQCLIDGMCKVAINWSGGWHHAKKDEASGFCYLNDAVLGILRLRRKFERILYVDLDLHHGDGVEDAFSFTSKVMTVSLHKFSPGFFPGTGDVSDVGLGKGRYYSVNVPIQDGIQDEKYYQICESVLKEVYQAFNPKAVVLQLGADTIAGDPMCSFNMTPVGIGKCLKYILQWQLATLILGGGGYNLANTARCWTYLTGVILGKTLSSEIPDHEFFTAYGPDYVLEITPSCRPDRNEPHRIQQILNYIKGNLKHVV
Procedure, shortened: as §1

class I and II HDACs [5] = type: cell-based, Human; conditions: seven breast cancer cell lines, photomate 10 µM
Procedure, shortened: (§2)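 Cells at 90% confluence were pretreated with SAHA (200 µM) or DMSO, then given photomate 10 µM for 40 min at 37 °C. They were cooled to 4 °C and irradiated at 366 nm (35 J/cm2). Lysate (1 mg) was clicked to azide-biotin (1.5× probe; TCEP, TBTA, CuSO4; 90 min rt), then enriched on streptavidin beads and in-gel digested. Proteins reduced ≥50% by SAHA were scored.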

class I and II HDACs [6] = target: T3, class I and II HDACs (Homo sapiens, UniProt O15379); type: cell-based; conditions: P<.0001
T3 sequence (O15379 whole entry): as the sequence (O15379 whole entry) above
Procedure, shortened: as §2

class I and II HDACs [7] = assay: In situ photolabeling of MCF-7 cells, enrichment, Western blot and MS/MS; type: cell-based, Human; conditions: MCF-7 cells
Procedure, shortened: (§3)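 MCF-7 cells at 90% confluence were pretreated with SAHA (200 µM) or DMSO, then given 10 µM test compound for 40 min at 37 °C. Cells were cooled to 4 °C, irradiated at 366 nm (35 J/cm2) and lysed in HEPES pH 7.5 buffer. Lysate was click-conjugated to biotin azide (CuSO4/TBTA/TCEP, 90 min, rt), then streptavidin-enriched for Western blot or in-gel tryptic MS/MS. A hit was a protein reduced ≥50% by SAHA and absent in DMSO controls.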

class I and II HDACs [8] = target: T3, class I and II HDACs; assay: as above; type: cell-based; conditions: MCF-7 cells and other luminal cell types
Procedure, shortened: as §3

recombinant HDAC1 = recombinant HDAC1 (Homo sapiens, UniProt Q13547); assay: Fluorogenic enzymatic assay, recombinant HDAC1; type: biochemical
Chain of recombinant HDAC1 (Q13547 whole entry): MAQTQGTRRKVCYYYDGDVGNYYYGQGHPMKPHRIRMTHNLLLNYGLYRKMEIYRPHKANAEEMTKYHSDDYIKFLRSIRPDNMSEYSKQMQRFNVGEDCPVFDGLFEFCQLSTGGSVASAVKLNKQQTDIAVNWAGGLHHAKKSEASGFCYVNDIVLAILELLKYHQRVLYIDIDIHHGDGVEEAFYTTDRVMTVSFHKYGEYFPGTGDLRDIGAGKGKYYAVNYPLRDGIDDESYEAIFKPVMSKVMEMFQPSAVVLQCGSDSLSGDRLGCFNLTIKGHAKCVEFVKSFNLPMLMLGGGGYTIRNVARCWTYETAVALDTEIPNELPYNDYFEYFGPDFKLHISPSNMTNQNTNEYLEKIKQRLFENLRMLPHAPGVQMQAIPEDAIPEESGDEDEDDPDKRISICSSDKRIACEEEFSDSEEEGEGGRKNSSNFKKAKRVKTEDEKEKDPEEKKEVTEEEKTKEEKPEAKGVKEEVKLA
Procedure, shortened: as §1

recombinant HDAC2 = recombinant HDAC2 (Homo sapiens, UniProt Q92769); assay: Fluorogenic enzymatic assay, recombinant HDAC2; type: biochemical
Chain of recombinant HDAC2 (Q92769 whole entry): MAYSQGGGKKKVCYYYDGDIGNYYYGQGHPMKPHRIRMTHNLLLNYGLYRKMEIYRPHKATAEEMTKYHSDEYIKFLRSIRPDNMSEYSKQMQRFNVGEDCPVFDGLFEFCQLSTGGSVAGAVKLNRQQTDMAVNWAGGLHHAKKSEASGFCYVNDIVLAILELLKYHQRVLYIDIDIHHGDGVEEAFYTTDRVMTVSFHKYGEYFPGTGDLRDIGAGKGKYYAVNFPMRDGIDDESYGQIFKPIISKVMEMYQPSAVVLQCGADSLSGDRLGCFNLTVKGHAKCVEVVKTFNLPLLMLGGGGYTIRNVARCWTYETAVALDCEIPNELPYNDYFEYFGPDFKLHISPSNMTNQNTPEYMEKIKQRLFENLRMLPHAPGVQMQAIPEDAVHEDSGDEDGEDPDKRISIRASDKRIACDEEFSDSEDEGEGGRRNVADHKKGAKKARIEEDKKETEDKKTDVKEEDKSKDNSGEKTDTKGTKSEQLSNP
Procedure, shortened: as §1

[9] = MCF-7 cells stimulated with TNF-α, compared to TNF-α alone

HDAC3 phosphorylation after inhibitor treatment (HDAC3 [1]) | photomate labeling (engagement) of HDAC3 after inhibitor treatment (HDAC3 [1]) | photomate labeling of HDAC3 after treatment (HDAC3 [3]; MCF-7 cells) | Molecule | also measured
did not affect | did not affect |  | COc1ccc(CNC(=O)Nc2ncc([N+](=O)[O-])s2)cc1 [AR-A014418] | 
 | no change |  | O=C(c1ccc(Nc2nccc(-c3cc4ccccc4s3)n2)cc1)N1CCC(N2CCCC2)CC1 [IKK-16] | 
 |  |  | O=C(CCCCCCC(=O)Nc1ccccc1)NO [SAHA, suberoyl anilide hydroxamic acid] | photomate labeling of HDAC isoforms upon co-incubation with competitor ([2]; SAHA 200 µM, photomate 10 µM): Labeling of all HDAC isoforms was lost
complete loss of HDAC3 phosphorylation | abolished the labeling of HDAC3 |  | Oc1c2ccccc2c2c3c(cccc13)N=N2 [SP600125] | 
decreased | decreased |  | CCOc1nc(NC(=O)Cc2cc(OC)ccc2OC)cc(N)c1C#N [TCS 6o] | HDAC3 phosphorylation, JNK inhibitor pretreatment then TNF-α (HDAC3 [3]; [9]): decrease in HDAC3 labeling and phosphorylation; photomate labeling of HDAC3, JNK inhibitor pretreatment then TNF-α (HDAC3 [3]; [9]): decrease in HDAC3 labeling and phosphorylation
 |  |  | C#CCN(CCCCCC(=O)NO)Cc1c(F)c(F)c(N=[N+]=[N-])c(F)c1F [photomate, 6-((4-Azido-2,3,5,6-tetrafluorobenzyl)(prop-2-yn-1-yl)amino)-N-hydroxyhexanamide] | IC50 (recombinant HDAC4): 20100 nM; IC50 (HDAC3 [4]): 109 nM; efficacy in TNBC cells (TNBC cells): increased efficacy in TNBC cells; IC50 (recombinant HDAC8): 2270 nM; HDAC isoforms enriched across cell lines (class I and II HDACs [5]): ubiquitously targeted and enriched HDAC1, 2 and 9 from every cell line; HDAC3 enriched from TNBC cell lines in comparison to luminal subtypes (class I and II HDACs [6]): increased amounts of HDAC3 were enriched from TNBC cell lines; relative potency or affinity based on inhibition or labeling (isoform selectivity) ([2]; recombinant HDAC1, 2, 3, 8 and 4): nonselective for HDAC1, 2 and 3 but shows decreased potency and affinity with respect to HDAC8 and the class II HDAC4; HDAC targets identified by MS/MS and Western blot (class I and II HDACs [7]): HDAC1 and 2 were the only HDAC targets; engagement of HDAC3 in cells (class I and II HDACs [8]): could not be detected; IC50 (recombinant HDAC1): 417 nM; IC50 (recombinant HDAC2): 132 nM
 |  | no increase | CC/C(=C(\c1ccccc1)c1ccc(OCCN(C)C)cc1)c1ccccc1 [tamoxifen] | HDAC3 phosphorylation after treatment (HDAC3 [3]; MCF-7 cells): no increase
 |  | had no effect | EGF: MAPK stimulating growth factor | 
 |  | had no effect | IGF-1: MAPK stimulating growth factor | 
 |  | induces specific labeling of HDAC3 | TNF-α | 

Molecule | HDAC3 phosphorylation after inhibitor treatment (HDAC3 [1]) | photomate labeling (engagement) of HDAC3 after inhibitor treatment (HDAC3 [1]) | photomate labeling of HDAC3 after treatment (HDAC3 [3]; MCF-7 cells) | also measured
O=c1cc(N2CCOCC2)oc2c(-c3ccccc3)cccc12 [LY294002] | Neither of the compounds induced any change | Neither of the compounds induced any change |  | 
Oc1ccc(-c2nc(-c3ccncc3)c(-c3ccc(F)cc3)[nH]2)cc1 [SB202190] |  | increased labeling |  | 
Brc1c(Br)c(Br)c2n[nH]nc2c1Br [TBB] | Neither of the compounds induced any change | Neither of the compounds induced any change |  | 

— PMC5693607 (Cell chemical biology, 2017)
